Test system in one data set: not listed separately
The experiment in a line: Acute toxicity in po dosed albino mouse assessed as maximum tolerated dose. The following applies: in vivo. It is filed as organism-based. The method in brief:
(§1)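 Albino mice of either sex (20–25 g), 12 groups of six, fasted 24 h with water available. Given oral doses rising through 10, 20, 100, 200, 1000 and 2000 mg/kg. Watched continuously for 3 h for behavioural, neurological and autonomic signs, then every 30 min for the next 3 h, then up to 24 h or until death. Guideline: OECD.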
For the molecule `O=c1oc2ccccc2cc1C1=NN(c2ccccc2)[C@@H](c2ccc(Cl)cc2)C1`, the maximal tolerated dose (MTD) came out at 2000 mg/kg.

For `O=c1oc2ccccc2cc1C1=NN(c2ccccc2)[C@@H](c2ccc(Cl)cc2Cl)C1`, the maximum tolerated dose (MTD) was determined as 2000 mg/kg.

As for `O=c1oc2ccccc2cc1C1=NN(c2ccccc2)[C@@H](c2ccccc2)C1`, the MTD was 2000 mg/kg.

As to `O=c1oc2ccccc2cc1C1=NN(c2ccccc2)[C@@H](c2ccc(F)cc2)C1`, the maximal tolerated dose (MTD) stood at 2000 mg/kg.

A further data set deals with Mus musculus. Kind of data set: Acute toxicity in albino mouse assessed as mortality up to 2000 mg/kg, po after 24 hrs. It is filed as organism-based. More on the design: dose 2000 mg/kg, route oral. As to conditions: in vivo. The gist of the method: as §1
As for `O=c1oc2ccccc2cc1C1=NN(c2ccccc2)[C@@H](c2ccc(Cl)cc2)C1`, the Activity result was “Non-toxic”.

`O=c1oc2ccccc2cc1C1=NN(c2ccccc2)[C@@H](c2ccc(Cl)cc2Cl)C1`: the Activity entry was “Non-toxic”.

`O=c1oc2ccccc2cc1C1=NN(c2ccccc2)[C@@H](c2ccccc2)C1`: the Activity result is recorded as “Non-toxic”.

`O=c1oc2ccccc2cc1C1=NN(c2ccccc2)[C@@H](c2ccc(F)cc2)C1`: the Activity entry is on record as “Non-toxic”.

For a further data set, the system named is Rattus norvegicus. The experiment in a line: Antipyretic activity in yeast-induced pyrexia albino rat model assessed as mean rectal temperature at 200 mg/kg, po administered 30 mins after 18 hrs of yeast challenge measured after 4 hrs postdosing (Rvb=38.7 degC). It is filed as functional.
Conditions: not given
Regarding `O=c1oc2ccccc2cc1C1=NN(c2ccccc2)[C@@H](c2ccc(Cl)cc2)C1`, the Activity came out at 38.1 °C.

For `O=c1oc2ccccc2cc1C1=NN(c2ccccc2)[C@@H](c2ccc(Cl)cc2Cl)C1`, the Activity is 37.8 °C.

Regarding `O=c1oc2ccccc2cc1C1=NN(c2ccccc2)[C@@H](c2ccc(F)cc2)C1`, the Activity came out at 37.7 °C.

The subject of the next data set is Rattus norvegicus. The experiment in a line: Antiinflammatory activity in albino rat acute inflammatory model assessed as inhibition of carrageenan-induced paw edema at 200 mg/kg, po dosed 1 hr before carrageenan challenge measured after 2 hrs relative to control. It is filed as functional.
Conditions: not given
The gist of the method: (§2)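 Male albino rats (170–220 g), fasted at least 12 h with water available, groups of six. Oral dosing with 0.5% sodium CMC vehicle control. One hour later, 0.05 ml of 1% carrageenan was injected subplantar into the left hind paw. Paw volume was measured by digital plethysmometer at 0, 2 and 4 h. % inhibition = [1 − treated/control edema volume] × 100, n=6.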
(The carrageenan paw model is a standard test of acute inflammation.)
For the molecule `O=c1oc2ccccc2cc1C1=NN(c2ccccc2)[C@@H](c2ccc(Cl)cc2)C1`, the inhibition in vivo at 200 mg/kg turned out to be 39.2%.

On to `O=c1oc2ccccc2cc1C1=NN(c2ccccc2)[C@@H](c2ccc(Cl)cc2Cl)C1`, for which the inhibition in vivo at 200 mg/kg is 56.7%.

In the case of `O=c1oc2ccccc2cc1C1=NN(c2ccccc2)[C@@H](c2ccccc2)C1`, the inhibition in vivo at 200 mg/kg came out at 27.2%.

Turning to `O=c1oc2ccccc2cc1C1=NN(c2ccccc2)[C@@H](c2ccc(F)cc2)C1`, the inhibition in vivo at 200 mg/kg was 44.9%.

Another data set deals with Rattus norvegicus. Kind of data set: Antipyretic activity in yeast-induced pyrexia albino rat model assessed as mean rectal temperature at 200 mg/kg, po administered 30 mins after 18 hrs of yeast challenge measured after 3 hrs postdosing (Rvb=38.9 degC). It is filed as functional.
Conditions: not given
For the molecule `O=c1oc2ccccc2cc1C1=NN(c2ccccc2)[C@@H](c2ccc(Cl)cc2)C1`, the Activity is 38.5 °C.

Take `O=c1oc2ccccc2cc1C1=NN(c2ccccc2)[C@@H](c2ccc(Cl)cc2Cl)C1`: the Activity stood at 38.1 °C.

Take `O=c1oc2ccccc2cc1C1=NN(c2ccccc2)[C@@H](c2ccc(F)cc2)C1`: the Activity came to 37.9 °C.

Another data set deals with Rattus norvegicus. The experiment in a line: Antipyretic activity in yeast-induced pyrexia albino rat model assessed as temperature index measured by sum of mean rectal temperature changes from 0 to 5 hrs at 200 mg/kg, po administered 30 mins after 18 hrs of yeast challenge (Rvb=39.4 degreeC). It is filed as functional.
Conditions: not given
`O=c1oc2ccccc2cc1C1=NN(c2ccccc2)[C@@H](c2ccc(F)cc2)C1`: the Activity was -6.6 °C.

A further data set deals with Rattus norvegicus. Kind of data set: Antipyretic activity in yeast-induced pyrexia albino rat model assessed as mean rectal temperature at 200 mg/kg, po administered 30 mins after 18 hrs of yeast challenge measured after 2 hrs postdosing (Rvb=39.2 degC). It is filed as functional.
Conditions: not given
On to `O=c1oc2ccccc2cc1C1=NN(c2ccccc2)[C@@H](c2ccc(Cl)cc2)C1`, for which the Activity was 38.9 °C.

Take `O=c1oc2ccccc2cc1C1=NN(c2ccccc2)[C@@H](c2ccc(Cl)cc2Cl)C1`: the Activity came out at 38.6 °C.

Consider `O=c1oc2ccccc2cc1C1=NN(c2ccccc2)[C@@H](c2ccc(F)cc2)C1`, for which the Activity is 38.3 °C.

In the next data set the test system is Rattus norvegicus. The experiment in a line: Antiinflammatory activity in albino rat acute inflammatory model assessed as inhibition of carrageenan-induced paw edema at 200 mg/kg, po dosed 1 hr before carrageenan challenge measured after 4 hrs relative to control. It is filed as functional.
Conditions: not given
The gist of the method: as §2
With `O=c1oc2ccccc2cc1C1=NN(c2ccccc2)[C@@H](c2ccc(Cl)cc2)C1`, the inhibition in vivo at 200 mg/kg stood at 64.7%.

With `O=c1oc2ccccc2cc1C1=NN(c2ccccc2)[C@@H](c2ccc(Cl)cc2Cl)C1`, the inhibition in vivo at 200 mg/kg turned out to be 67.5%.

Regarding `O=c1oc2ccccc2cc1C1=NN(c2ccccc2)[C@@H](c2ccccc2)C1`, the inhibition in vivo at 200 mg/kg stood at 32.7%.

As to `O=c1oc2ccccc2cc1C1=NN(c2ccccc2)[C@@H](c2ccc(F)cc2)C1`, the inhibition in vivo at 200 mg/kg turned out to be 66.7%.

In another data set the test system is Rattus norvegicus. The experiment in a line: Antipyretic activity in yeast-induced pyrexia albino rat model assessed as mean rectal temperature at 200 mg/kg, po administered 30 mins after 18 hrs of yeast challenge measured after 1 hr postdosing (Rvb=39.4 degC). It is filed as functional.
Conditions: not given
As to `O=c1oc2ccccc2cc1C1=NN(c2ccccc2)[C@@H](c2ccc(Cl)cc2)C1`, the Activity was 39.1 °C.

For the molecule `O=c1oc2ccccc2cc1C1=NN(c2ccccc2)[C@@H](c2ccc(Cl)cc2Cl)C1`, the Activity was 38.9 °C.

Consider `O=c1oc2ccccc2cc1C1=NN(c2ccccc2)[C@@H](c2ccc(F)cc2)C1`, for which the Activity worked out at 39.2 °C.

For the next data set, the system named is Rattus norvegicus. Kind of data set: Antipyretic activity in yeast-induced pyrexia albino rat model assessed as temperature index measured by sum of mean rectal temperature changes from 0 to 5 hrs at 200 mg/kg, po administered 30 mins after 18 hrs of yeast challenge (Rvb=39.2 degC). It is filed as functional.
Conditions: not given
Take `O=c1oc2ccccc2cc1C1=NN(c2ccccc2)[C@@H](c2ccc(Cl)cc2Cl)C1`: the Activity is -5.4 °C.

The subject of another data set is Mus musculus. The experiment in a line: Analgesic activity in albino mouse assessed as protection against glacial acetic acid-induced writhing response at 200 mg/kg, po pretreated 0.5 hrs before glacial acetic acid challenge measured for 15 mins.
Conditions: not given
It is filed as functional. The gist of the method:
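Albino mice of either sex (20–25 g). Mice were pre-screened the day before for writhing, and only responders were used. Compound was given orally as a suspension in 0.5% sodium CMC 30 min before glacial acetic acid challenge. Stretching episodes were counted for 15 min. Results are the group mean, n=6, with % protection against control.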
On the technique in general: Writhing tests count abdominal constrictions after an irritant is injected.
Consider `O=c1oc2ccccc2cc1C1=NN(c2ccccc2)[C@@H](c2ccc(Cl)cc2)C1`, for which the Activity turned out to be 41%.

In the case of `O=c1oc2ccccc2cc1C1=NN(c2ccccc2)[C@@H](c2ccc(Cl)cc2Cl)C1`, the Activity is 59%.

In the case of `O=c1oc2ccccc2cc1C1=NN(c2ccccc2)[C@@H](c2ccc(F)cc2)C1`, the Activity worked out at 55%.

In a further data set the test system is Rattus norvegicus. The experiment in a line: Antipyretic activity in yeast-induced pyrexia albino rat model assessed as mean rectal temperature at 200 mg/kg, po administered 30 mins after 18 hrs of yeast challenge measured after 5 hrs postdosing (Rvb=38.2 degC).
Conditions: not given
It is filed as functional.
On to `O=c1oc2ccccc2cc1C1=NN(c2ccccc2)[C@@H](c2ccc(Cl)cc2)C1`, for which the Activity stood at 38 °C.

`O=c1oc2ccccc2cc1C1=NN(c2ccccc2)[C@@H](c2ccc(Cl)cc2Cl)C1`: the Activity stood at 37.2 °C.

For `O=c1oc2ccccc2cc1C1=NN(c2ccccc2)[C@@H](c2ccc(F)cc2)C1`, the Activity amounted to 37.1 °C.

The test system of another data set is Rattus norvegicus. Kind of data set: Gastrointestinal toxicity in starved albino rat stress model assessed as ulcer index at 200 mg/kg, po after 7 hrs. It is filed as organism-based. More on the design: dose 200 mg/kg, route oral. As to conditions: in vivo. The method in brief:
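Albino rats of either sex, 170–250 g, six per group, starved 48 h with water ad libitum. Dosed orally as a suspension in 0.5% sodium CMC, test compounds at 200 mg/kg b.w. Killed 7 h later. Stomach opened along the greater curvature and everted. Ulcer index from lesion counts in five size classes, ranging from pinpoint to >4 mm diameter.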
In the case of `O=c1oc2ccccc2cc1C1=NN(c2ccccc2)[C@@H](c2ccc(Cl)cc2)C1`, the UI is reported as 2.33.

`O=c1oc2ccccc2cc1C1=NN(c2ccccc2)[C@@H](c2ccc(Cl)cc2Cl)C1`: the UI turned out to be 2.67.

As to `O=c1oc2ccccc2cc1C1=NN(c2ccccc2)[C@@H](c2ccc(F)cc2)C1`, the UI came to 1.66.

The next data set deals with Rattus norvegicus. Kind of data set: Antiinflammatory activity in albino rat chronic arthritis model assessed as inhibition of Freund's adjuvant-induced paw edema at 200 mg/kg, po administered on day 16 to 19 post Freund's adjuvant challenge measured on day 19 relative to control. It is filed as functional.
Conditions: not given
The method in brief: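 Male albino rats (150–230 g) received 0.1 ml heat-killed M. tuberculosis (Freund's complete adjuvant) into the left hind footpad on day 1. Rats with developed arthritis on day 15 were split into groups of six. Dosing was oral, days 16–19, with 1 ml 0.5% sodium CMC as control. Paw volume, body weight and secondary lesions were recorded daily. % inhibition was calculated from day 15, n=6.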
Take `O=c1oc2ccccc2cc1C1=NN(c2ccccc2)[C@@H](c2ccc(Cl)cc2)C1`: the inhibition in vivo at 200 mg/kg came out at 39.1%.

Take `O=c1oc2ccccc2cc1C1=NN(c2ccccc2)[C@@H](c2ccc(Cl)cc2Cl)C1`: the inhibition in vivo at 200 mg/kg is 45.4%.

`O=c1oc2ccccc2cc1C1=NN(c2ccccc2)[C@@H](c2ccc(F)cc2)C1`: the inhibition in vivo at 200 mg/kg turned out to be 40.5%.

For a further data set, the system named is Rattus norvegicus. The experiment in a line: Antipyretic activity in yeast-induced pyrexia albino rat model assessed as temperature index measured by sum of mean rectal temperature changes from 0 to 5 hrs at 200 mg/kg, po administered 30 mins after 18 hrs of yeast challenge (Rvb=39.3 degC).
Conditions: not given
It is filed as functional.
As to `O=c1oc2ccccc2cc1C1=NN(c2ccccc2)[C@@H](c2ccc(Cl)cc2)C1`, the Activity was -3.9 °C.

Broadly, the MTD is the highest dose tested that stayed within the study's limit of toxicity. For orientation: inhibition in vivo means the change of the read-out against control, counted positive when it falls.

(Values after ChEMBL document CHEMBL1137722, “Synthesis and pharmacological evaluation of a novel series of 5-(substituted)aryl-3-(3-coumarinyl)-1-phenyl-2-pyrazolines as novel anti-inflammatory and analgesic agents” (Eur J Med Chem, 2009).)
